Source: ChEMBL document CHEMBL4316604, “Discovery of Isaindigotone Derivatives as Novel Bloom's Syndrome Protein (BLM) Helicase Inhibitors That Disrupt the BLM/DNA Interactions and Regulate the Homologous Recombination Repair” (J Med Chem, 2019)
Calls of active or inactive are those of the source. No cut-off for these calls is given here.

Legend:
[1] = target: T1, RecQ-like DNA helicase BLM (Homo sapiens, UniProt P54132); test: Inhibition of ATP hydrolysis activity of His-tagged BLM (unknown origin) expressed in Escherichia coli BL21 (DE3) at 1 to 10 uM
T1 sequence (P54132 whole entry): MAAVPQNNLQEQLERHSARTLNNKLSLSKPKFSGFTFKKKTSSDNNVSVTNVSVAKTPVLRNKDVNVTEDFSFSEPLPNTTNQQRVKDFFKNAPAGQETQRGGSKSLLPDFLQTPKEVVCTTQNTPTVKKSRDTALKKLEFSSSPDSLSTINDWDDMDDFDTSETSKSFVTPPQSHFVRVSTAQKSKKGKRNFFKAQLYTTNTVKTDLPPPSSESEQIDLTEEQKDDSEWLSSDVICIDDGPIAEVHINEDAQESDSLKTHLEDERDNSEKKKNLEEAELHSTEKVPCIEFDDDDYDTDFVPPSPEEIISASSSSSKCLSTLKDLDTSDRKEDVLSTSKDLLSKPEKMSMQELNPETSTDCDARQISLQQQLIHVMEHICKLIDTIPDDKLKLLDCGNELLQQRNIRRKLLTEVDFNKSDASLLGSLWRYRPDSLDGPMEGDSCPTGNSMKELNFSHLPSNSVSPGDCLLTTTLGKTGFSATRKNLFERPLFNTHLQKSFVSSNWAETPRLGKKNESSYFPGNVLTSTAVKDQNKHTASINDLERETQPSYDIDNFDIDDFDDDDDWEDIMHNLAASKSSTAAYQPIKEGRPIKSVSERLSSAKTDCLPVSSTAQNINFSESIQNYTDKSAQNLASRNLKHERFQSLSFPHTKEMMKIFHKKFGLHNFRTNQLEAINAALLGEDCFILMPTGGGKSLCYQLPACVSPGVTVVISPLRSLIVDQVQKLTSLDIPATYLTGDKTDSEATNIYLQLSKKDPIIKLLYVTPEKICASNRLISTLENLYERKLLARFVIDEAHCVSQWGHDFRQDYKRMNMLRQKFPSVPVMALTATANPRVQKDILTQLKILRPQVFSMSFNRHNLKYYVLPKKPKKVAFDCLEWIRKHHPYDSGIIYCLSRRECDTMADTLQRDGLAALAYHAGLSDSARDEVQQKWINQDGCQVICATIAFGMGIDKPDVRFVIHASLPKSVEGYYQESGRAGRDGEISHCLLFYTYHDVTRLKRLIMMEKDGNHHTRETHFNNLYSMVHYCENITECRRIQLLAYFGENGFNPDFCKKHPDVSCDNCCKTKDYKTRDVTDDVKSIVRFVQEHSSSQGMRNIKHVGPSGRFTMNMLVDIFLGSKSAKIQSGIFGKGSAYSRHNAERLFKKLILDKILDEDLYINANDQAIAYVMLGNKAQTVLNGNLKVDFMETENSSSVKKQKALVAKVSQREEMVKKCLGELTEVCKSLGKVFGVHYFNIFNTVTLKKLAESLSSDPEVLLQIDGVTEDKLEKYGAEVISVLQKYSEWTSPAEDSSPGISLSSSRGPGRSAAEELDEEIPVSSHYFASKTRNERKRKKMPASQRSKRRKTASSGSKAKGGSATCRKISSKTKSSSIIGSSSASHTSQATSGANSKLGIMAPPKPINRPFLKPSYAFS

[2] = test system: RecQ-like DNA helicase BLM (Homo sapiens), P54132 [E1143A]; test: Inhibition of His-tagged BLM E1143A mutant (unknown origin) binding to DNA assessed as effect on unbound DNA
Sequence of RecQ-like DNA helicase BLM (Homo sapiens), P54132 [E1143A] (P54132 whole entry E1143A): as the sequence (P54132 whole entry) above, with E1143A counted along it
Outline: (§1)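 Biotinylated forked DNA (50 nM) immobilised on streptavidin plates overnight at 4 °C. BLM or mutant (100 nM final) premixed with serially halved ligand in 3% BSA blocking buffer, ≤1% DMSO, 1 h on ice. Applied to the blocked plate for 1 h at 37 °C. Bound BLM detected with anti-BLM and HRP secondary, TMB, A450; Hill fit.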

[3] = test system: RecQ-like DNA helicase BLM (Homo sapiens), P54132 [I1168A]; test: Inhibition of His-tagged BLM I1168A mutant (unknown origin) binding to DNA assessed as effect on unbound DNA; outline: as §1
Sequence of RecQ-like DNA helicase BLM (Homo sapiens), P54132 [I1168A] (P54132 whole entry I1168A): as the sequence (P54132 whole entry) above, with I1168A counted along it

[4] = test system: RecQ-like DNA helicase BLM (Homo sapiens), P54132 [M1111A]; test: Inhibition of His-tagged BLM M1111A mutant (unknown origin) binding to DNA assessed as effect on unbound DNA; outline: as §1
Sequence of RecQ-like DNA helicase BLM (Homo sapiens), P54132 [M1111A] (P54132 whole entry M1111A): as the sequence (P54132 whole entry) above, with M1111A counted along it

[5] = test system: RecQ-like DNA helicase BLM (Homo sapiens), P54132 [H996A]; test: Inhibition of His-tagged BLM H996A mutant (unknown origin) binding to DNA assessed as effect on unbound DNA; outline: as §1
Sequence of RecQ-like DNA helicase BLM (Homo sapiens), P54132 [H996A] (P54132 whole entry H996A): as the sequence (P54132 whole entry) above, with H996A counted along it

[6] = target: T1, RecQ-like DNA helicase BLM; test: Inhibition of His-tagged BLM (unknown origin) expressed in Escherichia coli BL21 (DE3) assessed as reduction in BLM helicase unwinding activity at 1 uM using 5'-biotin labeled forked-DNA as substrate after 1 hr by PAGE analysis
Outline: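 BLM642-1296 (His-tagged, E. coli BL21(DE3)) preincubated with ligand (1.0, 10, 50 μM; ≤1% DMSO) for 1 h at 4 °C. Reaction: 8 nM annealed 5′-biotin duplex forked DNA, 32 nM BLM, 2 mM ATP, 0.1% BSA, 1 h.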

[7] = target: T1, RecQ-like DNA helicase BLM; test: Inhibition of 5'-biotin labeled duplex forked-DNA binding to BLM (unknown origin) assessed as increase in unbound DNA levels after 1 hr by ELISA; outline: as §1
[8] = target: T1, RecQ-like DNA helicase BLM; test: Inhibition of BLM in human HCT116 cells assessed as induction of HRR up-regulation after 24 hrs by GFP-based flow cytometry; format: cell-based
Outline: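 HCT116 cells (2×10^5) co-transfected with DR-GFP HRR reporter and I-SceI plasmid; 24 h later treated with 0–2 μM ligand (reference 0–50 μM); BLM siRNA knockdown where stated. GFP-positive cells counted by flow cytometry and normalised to untreated; triplicate, mean ± SD.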

[9] = target: T1, RecQ-like DNA helicase BLM; test: Inhibition of BLM in human HCT116 cells assessed as induction of RAD51 recruitment to DSB sites on HRR at 0.5 to 1 uM after 48 hrs by ChIP assay; format: cell-based
Outline: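 HCT116 cells co-transfected with HRR(−) reporter DSB model (or chromosomal I-SceI DSBs) and I-SceI; after 24 h given 0–2 μM ligand for 24 h. Crosslinked in 1% formaldehyde, chromatin digested by micrococcal nuclease to 0.2–0.5 kb, IP with anti-BLM or anti-RAD51 (IgG control). qPCR at DSB sites, normalised to untreated; triplicate.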

[10] = target: T1, RecQ-like DNA helicase BLM; test: Inhibition of BLM in human HCT116 cells assessed as induction of RAD51 foci accumulation on gamma-H2AX foci at 1 to 2 after 24 hrs by immunofluorescence assay; format: cell-based
Outline: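 HCT116 cells treated 24 h, fixed in 4% paraformaldehyde, permeabilised with 0.5% Triton X-100, blocked in 5% goat serum. Stained with γ-H2AX and RAD51 antibodies overnight at 4 °C, Alexa 488/647 secondaries and DAPI. Imaged by confocal microscopy for foci co-localisation.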

HCT-116 [11] = test: Induction of apoptosis in human HCT116 cells assessed as apoptotic cells after 48 hrs by Hoechst/propidium iodide-staining based flow cytometry; format: functional, cell-based
HCT-116 [12] = test: Induction of apoptosis in human HCT116 cells assessed as increase in cleaved caspase 7 expression at 2 uM after 48 hrs by Western blot analysis; format: functional, cell-based
Outline: (§2)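 HCT116 cells treated with ligand (DNA-damage proteins 24 h, apoptosis proteins 48 h), lysed in RIPA at 4 °C. 40 μg protein per lane resolved by SDS-PAGE, blotted to PVDF, probed with damage and apoptosis antibody panels; β-actin loading control; chemiluminescent detection.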

HCT-116 [13] = test: Induction of apoptosis in human HCT116 cells assessed as increase in cleaved PARP expression at 2 uM after 48 hrs by Western blot analysis; format: functional, cell-based; outline: as §2
HCT-116 [14] = test: Antiproliferative activity against human HCT116 cells after 24 hrs by MTT assay; format: functional, cell-based; details: in the assay text read “48 hrs” for “24 hrs”
Outline: (§3)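 HCT116 cells (5×10^3/well) grown 24 h, then exposed to 0–50 μM test agent; for knockdown, cells pre-treated with 50 nM BLM siRNA for 24 h first.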

HCT-116 [15] = test: Antiproliferative activity against human HCT116 cells after 24 hrs in presence of siRNA by MTT assay; format: functional, cell-based; details: in the assay text read “after 48 hrs” for “after 24 hrs”; outline: as §3
[16] = target: T1, RecQ-like DNA helicase BLM; test: Binding affinity to His-tagged BLM (642 to 1296 residues) (unknown origin) expressed in Escherichia coli BL21 (DE3) by ITC assay
Outline: (§4)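 ITC at 25 °C in 2 mM MgCl2, 10 mM KH2PO4, pH 7.5: ligand (0.6 mM, syringe) titrated in 10 μL injections, 300 s apart, into BLM642-1296 wild-type or point mutant, or DNA (0.04 mM, cell). His-tagged BLM from E. coli BL21(DE3), induced with […] at 16 °C for 24 h. Heats integrated, fitted to 1:1 model for KD.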

[17] = target: RecQ-like DNA helicase BLM (Homo sapiens, UniProt P54132, M1111A); test: Binding affinity to His-tagged BLM M1111A mutant (unknown origin) expressed in Escherichia coli BL21 (DE3) by ITC assay; outline: as §4
Sequence of RecQ-like DNA helicase BLM (Homo sapiens, UniProt P54132, M1111A) (P54132 whole entry M1111A): as the sequence (P54132 whole entry) above, with M1111A counted along it

[18] = target: RecQ-like DNA helicase BLM (Homo sapiens, UniProt P54132, I1168A); test: Binding affinity to His-tagged BLM I1168A mutant (unknown origin) expressed in Escherichia coli BL21 (DE3) by ITC assay; outline: as §4
Sequence of RecQ-like DNA helicase BLM (Homo sapiens, UniProt P54132, I1168A) (P54132 whole entry I1168A): as the sequence (P54132 whole entry) above, with I1168A counted along it

[19] = target: RecQ-like DNA helicase BLM (Homo sapiens, UniProt P54132, E1143A); test: Binding affinity to His-tagged BLM E1143A mutant (unknown origin) expressed in Escherichia coli BL21 (DE3) by ITC assay; outline: as §4
Sequence of RecQ-like DNA helicase BLM (Homo sapiens, UniProt P54132, E1143A) (P54132 whole entry E1143A): as the sequence (P54132 whole entry) above, with E1143A counted along it

HCT-116 [20] = test: Induction of apoptosis in human HCT116 cells assessed as up-regulation of ATM phosphorylation up to 2 uM after 24 hrs by Western blot analysis
HCT-116 [21] = test: Induction of apoptosis in human HCT116 cells assessed as up-regulation of ATR phosphorylation up to 2 uM after 24 hrs by Western blot analysis

inhibition [1]: inactive | inhibition [2]: inactive | inhibition [3]: inactive | inhibition [4]: inactive | inhibition [5]: inactive | inhibition [6]: Active | IC50 [7]: 3.95 µM | inhibition [7]: Dose-dependent effect | inhibition [8]: Dose-dependent effect | inhibition [9]: Active | inhibition [10]: Active | Kd [16]: 1.8 µM | Kd [17]: 4.9 µM | Kd [18]: 6.5 µM | Kd [19]: 6 µM
Structure (SMILES): CCN(CC)CCCNc1cc2nc3n(c(=O)c2cc1F)CC/C3=C\c1ccc(C(C)C)cc1
Activity (HCT-116 [11]): Dose-dependent effect | Activity (HCT-116 [12]): Active | Activity (HCT-116 [13]): Active | Activity (HCT-116 [14]): Dose-dependent effect | Activity (HCT-116 [15]): inactive | Activity (HCT-116 [20]): Active | Activity (HCT-116 [21]): Active
